Experimental data taken from paper PMC7083616 (Science Advances, 2020).

What was measured:
[1] = target: T1, ~55-kDa band (TrxR1) in A549 cell lysates (Homo sapiens, UniProt Q16881); experiment: DG-8 competition assay in A549 cell lysates; format: binding; conditions: compound 0.5 to 50 μM 30 min, then DG-8 5 μM 30 min
T1 sequence (Q16881 1-499 isoform Q16881-5): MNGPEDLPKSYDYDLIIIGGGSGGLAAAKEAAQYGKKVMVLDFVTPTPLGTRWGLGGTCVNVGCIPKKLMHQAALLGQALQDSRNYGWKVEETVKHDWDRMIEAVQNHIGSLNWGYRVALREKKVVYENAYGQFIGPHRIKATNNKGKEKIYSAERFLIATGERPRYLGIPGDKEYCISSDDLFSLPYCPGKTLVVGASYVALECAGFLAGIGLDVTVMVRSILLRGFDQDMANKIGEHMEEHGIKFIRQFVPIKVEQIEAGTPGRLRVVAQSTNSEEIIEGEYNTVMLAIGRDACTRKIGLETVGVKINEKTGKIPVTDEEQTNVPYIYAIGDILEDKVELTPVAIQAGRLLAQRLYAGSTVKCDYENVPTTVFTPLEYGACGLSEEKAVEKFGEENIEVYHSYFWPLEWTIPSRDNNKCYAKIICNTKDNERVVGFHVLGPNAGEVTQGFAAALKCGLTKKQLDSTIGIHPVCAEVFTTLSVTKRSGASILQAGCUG
Summary of the method: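 A549 lysate (30 μg) was preincubated with test compound (0.5 to 50 μM) for 30 min, then with the dansyl-tagged probe (5 μM) for 30 min. Samples in LDS buffer with 100 mM DTT were heated at 95°C for 5 min and run on 10% bis-tris gels. The ~55-kDa band was imaged by UV dansyl fluorescence.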

TrxR1 [2] = target: T2, TrxR1 (Homo sapiens, UniProt Q16881); experiment: Cellular TrxR1 activity, Trx1-linked insulin end point assay; format: cell-based; conditions: FaDu cells, 1 μM, 3 hours
T2 sequence (Q16881 1-499 isoform Q16881-5): T1 sequence (Q16881 1-499 isoform Q16881-5)
Summary of the method: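 FaDu cells were seeded at 400,000 per well and treated 24 h later for 3 h at 37°C. Cells were lysed in modified RIPA buffer and protein measured by BCA. Lysate was incubated with 0.16 mM insulin, 0.33 mM NADPH and 16 μM Trx1 in TE buffer (pH 7.5) at 37°C for 0–90 min. Each time point was stopped with 7.2 M guanidine-HCl/2.5 mM DTNB and read at A412. Activity came from the A412 rise against a pure-enzyme standard curve; n = 3.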

TrxR1 [3] = target: T2, TrxR1; experiment: Recombinant TrxR1 insulin reduction assay; format: biochemical; conditions: with NADPH, Trx1 used to reduce insulin
Summary of the method: (§1)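 Test compound was preincubated for 75 min with 10 nM TrxR1 or 10 nM TrxR2, plus BSA (0.1 mg/ml) and 250 μM NADPH. Then 25 μM Trx1 (TrxR1) or Trx2 (TrxR2) and 160 μM insulin were added. NADPH consumption was followed at A340 for 20 min.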

Nrf2 = experiment: pTRAF reporter, Nrf2 transcriptional activity; format: cell-based, human; conditions: HEK293 cells, 1 μM, 24 hours
Summary of the method: (§2)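 HEK293 cells were seeded at 20,000 per well on collagen I-coated plates. The next day, they were transfected overnight with 50 ng of the pTRAF-Nrf2/HIF/NFκB vector using Turbofect. Cells were then exposed for 24 h to 1 μM test compound. Positive controls were auranofin (1 μM) for Nrf2 and TNF-α (20 ng/ml) for NFκB. After 30 min Hoechst (40 ng/ml), per-well reporter fluorescence was quantified by high-content imaging.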

NFκB = experiment: pTRAF reporter, NFκB transcriptional activity; format: cell-based, human; conditions: HEK293 cells, 1 μM, 24 hours
Summary of the method: as §2

[4] = system: STAT-driven luciferase expression; experiment: STAT-dependent luciferase in HEK293-shScramble and HEK293–shPrx1 + Prx2; format: cell-based, human; conditions: IL6 50 ng/ml + sIL6R 100 ng/ml
TrxR2 = TrxR2 (Homo sapiens, UniProt Q9NNW7); experiment: Recombinant TrxR2 insulin reduction assay; format: biochemical; conditions: with NADPH, Trx2 used to reduce insulin
Chain of TrxR2 (Q9NNW7 37-524, species assumed): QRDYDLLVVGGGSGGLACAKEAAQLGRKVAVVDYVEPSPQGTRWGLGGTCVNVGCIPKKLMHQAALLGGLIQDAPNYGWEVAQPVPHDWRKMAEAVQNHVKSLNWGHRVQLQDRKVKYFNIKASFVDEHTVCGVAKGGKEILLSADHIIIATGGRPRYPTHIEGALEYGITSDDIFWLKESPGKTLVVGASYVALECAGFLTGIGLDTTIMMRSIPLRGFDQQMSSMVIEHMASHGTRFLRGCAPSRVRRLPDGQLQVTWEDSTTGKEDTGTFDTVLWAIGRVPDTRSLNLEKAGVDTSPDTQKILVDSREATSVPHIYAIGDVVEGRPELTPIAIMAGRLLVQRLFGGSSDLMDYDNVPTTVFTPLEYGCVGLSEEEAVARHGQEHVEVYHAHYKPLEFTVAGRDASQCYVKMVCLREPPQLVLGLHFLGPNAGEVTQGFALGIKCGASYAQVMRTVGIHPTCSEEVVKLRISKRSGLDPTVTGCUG
Summary of the method: as §1

Row | SMILES | competition with DG-8 for binding to the ~55-kDa band [1] | effect on cellular TrxR1 activity (TrxR1 [2]) | inhibition of recombinant TrxR1 activity (TrxR1 [3]) | Nrf2 activation (Nrf2) | inhibition of cellular TrxR1 activity (TrxR1 [2]) | NFκB activation (NFκB) | luciferase inhibition in control versus Prx1 + Prx2 knockdown cells [4] | inhibition of recombinant TrxR2 activity (TrxR2)
1 | CN(CC(=O)N(Cc1ccc(C2CCCCC2)cc1)c1ccc(C(=O)O)c(O)c1)S(=O)(=O)c1c(F)c(F)c(F)c(F)c1F [BP1-102] | not able to compete with the probe | did not appreciably alter the TrxR1 activity | did not fully inhibit the enzymatic activity of TrxR1 | did not activate Nrf2 | – | – | – | –
2 | O=[N+]([O-])c1ccc2c(c1)S(=O)(=O)C=C2 [Stattic] | could compete with DG-8 for binding | – | potently inhibited the activity of TrxR1 | clearly triggered Nrf2 activation | approximately 40% | little effect on NFκB activation | more potently inhibited luciferase expression in the control cells | –
3 | COc1ccc([N+](=O)[O-])c(S(=O)(=O)c2ccc(Cl)cc2)n1 [TRi-1] | potently outcompeted the probe | – | – | – | – | – | more potently inhibited luciferase expression in the control cells | –
4 | CC(=O)OC[C@H]1O[C@@H]([S-])[C@H](OC(C)=O)[C@@H](OC(C)=O)[C@@H]1OC(C)=O.CCP(CC)CC.[Au+] [auranofin] | potently outcompeted the probe | – | potently inhibited the activity of TrxR1 | – | – | – | – | the only compound that inhibited TrxR2
